Data from ChEMBL document CHEMBL1124456, “Synthesis and structure-activity relationship of substituted tetrahydro- and hexahydro-1,2-benzisothiazol-3-one 1,1-dioxides and thiadiazinones: potential anxiolytic agents” (J Med Chem, 1989).
pKi: −log10 of the molar value. The source made the active and inactive calls. The calls are words filed in the database; no cut-off is given here.

Legend:
[1] = species on record: Rattus norvegicus; assay: Anti-psychotic activity from the ability to block discrete trial conditioned avoidance response (CAR) of rats.; type: functional
In short: (§1)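 Discrete-trial conditioned avoidance in male CD rats kept at about 400–450 g body weight. Dosing was ip or po, 30 min before testing, with at least five rats per dose (20 or 40 mg/kg, or a dose range). Computer recorded intertrial, avoidance and escape responses and no-response trials. Avoidance-block trials were taken as % of total trials, with control avoidance set at 100%. AB50 came from a least-squares dose-effect regression line.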

[2] = molecular target: T1, 5-hydroxytryptamine receptor 1A (Rattus norvegicus, UniProt P19327); assay: In vitro ability to inhibit [3H]8-OH-DPAT binding to 5-hydroxytryptamine 1A receptor of rat hippocampus and the value ranges from 12 to 17.; type: tissue-based
T1 sequence (P19327 whole entry): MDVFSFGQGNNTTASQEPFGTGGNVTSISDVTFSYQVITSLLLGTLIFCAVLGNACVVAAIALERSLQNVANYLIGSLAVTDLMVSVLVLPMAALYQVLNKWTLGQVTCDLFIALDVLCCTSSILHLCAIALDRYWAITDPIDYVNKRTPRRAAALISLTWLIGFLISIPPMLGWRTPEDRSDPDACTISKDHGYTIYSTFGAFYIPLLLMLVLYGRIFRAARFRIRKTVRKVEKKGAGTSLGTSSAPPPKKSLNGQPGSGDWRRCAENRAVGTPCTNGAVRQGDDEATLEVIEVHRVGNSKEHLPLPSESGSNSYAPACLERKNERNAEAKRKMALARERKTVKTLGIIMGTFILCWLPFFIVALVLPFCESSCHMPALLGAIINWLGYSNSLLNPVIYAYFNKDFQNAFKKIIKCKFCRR

[3] = molecular target: D(2) dopamine receptor (Rattus norvegicus) (UniProt P61169); assay: Inhibition of [3H]spiperone binding to Dopamine receptor D2 of rat limbic structures; type: tissue-based; set-up: concentration or dose not given beside the values; details: Limbic system, concentration not given here
Chain of D(2) dopamine receptor (Rattus norvegicus) (P61169 whole entry): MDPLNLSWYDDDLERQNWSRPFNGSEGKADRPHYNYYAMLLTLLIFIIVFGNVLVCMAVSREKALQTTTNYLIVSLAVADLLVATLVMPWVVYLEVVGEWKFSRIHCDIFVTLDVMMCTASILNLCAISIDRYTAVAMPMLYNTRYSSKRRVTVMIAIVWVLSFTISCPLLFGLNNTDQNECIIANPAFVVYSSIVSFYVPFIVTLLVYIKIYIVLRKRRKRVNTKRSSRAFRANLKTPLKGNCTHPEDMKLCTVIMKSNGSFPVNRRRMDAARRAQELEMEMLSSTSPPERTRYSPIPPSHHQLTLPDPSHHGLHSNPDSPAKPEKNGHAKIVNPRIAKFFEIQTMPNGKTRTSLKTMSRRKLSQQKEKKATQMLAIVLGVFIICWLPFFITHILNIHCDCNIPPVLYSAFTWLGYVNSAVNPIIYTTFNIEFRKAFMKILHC

[4] = species on record: Rattus norvegicus; assay: Anti psychotic activity was evaluated from the ability to block discrete trial conditioned avoidance response (CAR) of rats. (95%CI); 39 to 53; type: functional; in short: as §1
[5] = molecular target: T2, 5-hydroxytryptamine receptor 1A (Rattus norvegicus) (UniProt P19327); assay: In vitro ability to inhibit [3H]-8-OH-DPAT binding to 5-hydroxytryptamine 1A receptor of rat hippocampus at 1 uM; type: tissue-based
T2 sequence (whole entry): T1 sequence (P19327 whole entry)

[6] = molecular target: D(2) dopamine receptor (Rattus norvegicus) (UniProt P61169); assay: In vitro ability to inhibit [3H]spiperone binding to Dopamine receptor D2 of rat limbic structures at 10 uM; type: tissue-based; details: Limbic system
[7] = molecular target: T2, 5-hydroxytryptamine receptor 1A (Rattus norvegicus); assay: In vitro ability to inhibit [3H]8-OH-DPAT binding to 5-hydroxytryptamine 1A receptor of rat hippocampus at 1 uM; type: tissue-based
[8] = molecular target: D(2) dopamine receptor (Rattus norvegicus) (UniProt P61169); assay: Inhibition of [3H]-spiperone binding to dopamine receptor D2 of rat limbic structures at 1 uM.; details: Limbic system
[9] = system: Rattus norvegicus; assay: Mean total score of In vivo ability (10.0 mg/kg) was to antagonize serotonin syndrome; type: functional
[10] = species on record: Rattus norvegicus; assay: Anti psychotic activity was evaluated from the ability to block discrete trial conditioned avoidance response (CAR) of rats and the value ranges from 26 - 143; type: functional; in short: as §1
[11] = molecular target: T3, Adrenergic receptor alpha-1 (Rattus norvegicus) (UniProt P15823+P23944+P43140); assay: The percent inhibition of Alpha-1 adrenergic receptor at 1 uM; type: protein assay
[12] = Partition coefficient (logP); type: physicochemical; details: octanol/water
[13] = molecular target: D(2) dopamine receptor (Rattus norvegicus, UniProt P61169); assay: In vitro ability to inhibit [3H]spiperone binding to Dopamine receptor D2 of rat limbic structures and the value ranges from 116 - 159.; type: tissue-based, Limbic system
Chain of D(2) dopamine receptor (P61169 whole entry): as above

[14] = system: Rattus norvegicus; assay: Mean total score of in vivo ability (8.0 mg/kg) was to elicit serotonin syndrome; type: functional
[15] = molecular target: T4, GABA-A receptor; anion channel (Rattus norvegicus) (UniProt O09028+P15431+P18506+P18508+P19969+P20236+P23574+P23576+P28471+P28473+P30191+P62813+P63079+P63138+Q91ZM7+Q9ES14); assay: (§2) Percent inhibition of GABA-A benzodiazepine receptor at 1 uM; type: protein-complex assay
In short: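 Male Sprague-Dawley rat brain (cerebellum and pons-medulla removed) was homogenized in 0.32 M sucrose to give a 30000g pellet, resuspended in Tris-HCl pH 7.5. Membranes were incubated with 1.5×10^-9 M [³H]diazepam (2.0 mL final) for 30 min at 4 °C, GF/C filtered, washed ice-cold and scintillation counted. Nonspecific binding was taken with 3×10^-6 M cold diazepam. Drug was tested at 1 μM.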

[16] = molecular target: T1, 5-hydroxytryptamine receptor 1A; assay: In vitro ability to inhibit [3H]8-OH-DPAT binding to 5-HT1A receptor of rat hippocampus and the value ranges from 9 - 12; type: tissue-based
[17] = system: Rattus norvegicus; assay: Compound was tested for antagonism of apomorphine-induced climbing behavior, after intraperitoneal dosing and the value ranges from 0.97 - 11.7; type: functional; details: ip
[18] = system: Rattus norvegicus; assay: Compound was tested for antagonism of apomorphine-induced stereotyped behavior, after intraperitoneal dosing.; type: functional; details: ip
In short: (§3)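 High-dose apomorphine-induced stereotyped behavior procedure. Test agents were given ip at doses up to 60 mg/kg.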

[19] = molecular target: T1, 5-hydroxytryptamine receptor 1A; assay: The inhibition activity of 5-HT1A at 1 uM
[20] = species on record: Rattus norvegicus; assay: Antipsychotic activity was evaluated from the ability to block discrete trial conditioned avoidance response (CAR) of rats; type: functional
In short: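 Male CD rats (about 400–450 g) trained in discrete-trial avoidance. Compound given ip or po 30 min before testing, at 20 or 40 mg/kg or over a dose range, with at least five rats per dose. Intertrial, avoidance, escape and no-response trials were recorded. Avoidance block is the percentage of trials without avoidance. AB50 comes from a least-squares dose–effect regression line.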

[21] = system: Rattus norvegicus; assay: In vivo ability (10.0 mg/kg) was to antagonize serotonin syndrome in rat; type: functional
In short: (§4)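 Rat in vivo test adapted from published serotonin syndrome methods. Agents given ip; 5-MeO-DMT at 3.0 mg/kg ip was used to elicit the syndrome. Behaviour rated and reported as mean total score (±SEM).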

[22] = system: Rattus norvegicus; assay: Compound was tested for antagonism of apomorphine-induced climbing behavior, after intraperitoneal dosing; type: functional; details: ip
[23] = system: Rattus norvegicus; assay: In vivo ability (10.0 mg/kg) was to elicit serotonin syndrome in rat; type: functional; in short: as §4
[24] = system: Rattus norvegicus; assay: Compound was tested for antagonism of apomorphine-induced stereotyped behavior, after intraperitoneal dosing; NA is Inactive; type: functional, organism-based; in short: as §3
[25] = molecular target: D(2) dopamine receptor (Rattus norvegicus) (UniProt P61169); assay: Compound was tested in vitro at for the ability to inhibit [3H]spiperone binding to Dopamine receptor D2 of rat limbic structures at 3 uM; type: tissue-based; details: Limbic system
[26] = molecular target: T1, 5-hydroxytryptamine receptor 1A; assay: In vitro ability to inhibit [3H]-8-OH-DPAT binding to 5-hydroxytryptamine 1A receptor of rat hippocampus. and the value ranges from 16 - 27; type: tissue-based
[27] = molecular target: Adrenergic receptor beta (Rattus norvegicus) (UniProt P18090+P10608+P26255); assay: Percent inhibition of Beta adrenergic receptor by 1 uM of compound; type: protein assay
[28] = molecular target: T4, GABA-A receptor; anion channel (Rattus norvegicus); assay: as §2; type: protein-complex assay; remark: listed apart in the source
In short: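 Incubated with 1.5×10^-9 M [³H]diazepam for 30 min at 4 °C, then filtered on GF/C and counted by scintillation. Nonspecific binding defined with 3×10^-6 M unlabelled diazepam.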

[29] = molecular target: T3, Adrenergic receptor alpha-1 (Rattus norvegicus); assay: Percent inhibition of Alpha-1 adrenergic receptor by 1 uM of compound; type: protein assay

Compound: Cl.Cl.O=C1C2C3C=CC(C3)C2S(=O)(=O)N1CCCCN1CCN(c2cccc(C(F)(F)F)c2)CC1 (configuration not stated)
- AB50 [1]: 51 mg/kg
- pKi [2]: 7.82

Compound: Cl.O=C1C2C3CCC(C3)C2S(=O)(=O)N1CCCCN1CCN(c2cncc(Cl)n2)CC1 (configuration not stated)
- inhibition [3]: 32%
- AB50 [4]: 45 mg/kg
- inhibition [5]: 51%

Compound: CC1=C(C)CC2C(C1)C(=O)N(CCCCN1CCN(c3cncc(Cl)n3)CC1)S2(=O)=O.Cl.Cl.Cl (configuration not stated)
- AB50 [1]: 40 mg/kg
- inhibition [6]: 66%

Compound: Cl.O=C1[C@H]2C3CCC(O3)[C@H]2S(=O)(=O)N1CCCCc1ccncc1 (some centres not stated)
- AB50 [1]: 40 mg/kg
- inhibition [7]: 0%
- inhibition [8]: 3%

Compound: Cl.Cl.O=C1C2C3C=CC(C4C=CC43)C2S(=O)(=O)N1CCCCN1CCN(c2ncccn2)CC1 (configuration not stated)
- Mean [9]: 5.1
- AB50 [10]: 39 mg/kg
- inhibition [11]: 54%
- logP [12]: 1.92
- pKi [13]: 6.87
- Mean [14]: 3.9
- inhibition [15]: 0%
- pKi [16]: 8.00
- ED50 [17]: 3.38 mg/kg
- ED50 [18]: 32.2 mg/kg
- pKi [19]: 8.00

Compound: Cl.O=C1[C@@H]2C3CCC(O3)[C@@H]2S(=O)(=O)N1CCCCN1CCN(c2cncc(Cl)n2)CC1 (some centres not stated)
- inhibition [3]: 10%
- AB50 [1]: 40 mg/kg
- inhibition [5]: 54%

Compound: O=C1c2ccccc2S(=O)(=O)N1CCCCN1CCN(c2ncccn2)CC1 [IPSAPIRONE]
- AB50 [20]: 42 mg/kg
- Mean [21]: 8.4
- ED50 [22]: 26 mg/kg
- Mean [23]: 2.4
- ED50 [24]: inactive

Compound: Cl.Cl.O=C1c2ccccc2S(=O)(=O)N1CCCCN1CC2CN(Cc3ccccc3)CC2C1 (configuration not stated)
- inhibition [3]: 8%
- AB50 [1]: >40 mg/kg

Compound: Cl.O=C1c2ccccc2S(=O)(=O)N1CCCCN1CCN(c2nccnc2Cl)CC1
- AB50 [1]: 40 mg/kg

Compound: Cl.O=C1C2C3C=CC(CC3)C2S(=O)(=O)N1CCCCN1CCN(c2cncc(Cl)n2)CC1 (configuration not stated)
- AB50 [1]: 40 mg/kg
- inhibition [25]: 57%

Compound: CC1CC(=O)N(CCCCN2CCN(c3ncccn3)CC2)S(=O)(=O)N1.Cl (configuration not stated)
- AB50 [1]: 40 mg/kg

Compound: Cl.Cl.O=C1C2C3C=CC(CC3)C2S(=O)(=O)N1CCCCN1CCN(c2ncccn2)CC1 (configuration not stated)
- AB50 [1]: 40 mg/kg

Compound: Cl.O=C1C2C3C=CC(C3)C2S(=O)(=O)N1CCCCc1ccncc1 (configuration not stated)
- inhibition [3]: 1%
- AB50 [1]: 40 mg/kg

Compound: Cl.O=C1C2C3CCC(C4CC43)C2S(=O)(=O)N1CCCCN1CCN(c2ncccn2)CC1 (configuration not stated)
- inhibition [3]: 70%
- AB50 [1]: 40 mg/kg
- pKi [26]: 7.68

Compound: Cl.O=C1c2ccccc2S(=O)(=O)N1CCCCN1CCn2cccc2C1
- inhibition [3]: 0%
- AB50 [1]: >40 mg/kg

Compound: Cl.Cl.Cl.O=C1C2C3C=CC(C3)C2S(=O)(=O)N1CCCCN1CCN(c2cncc(Cl)n2)CC1 (configuration not stated)
- inhibition [3]: 1%
- AB50 [1]: 40 mg/kg

Compound: O=C1CC2(CCCC2)CC(=O)N1CCCCN1CCN(c2ncccn2)CC1 [BUSPIRONE]
- inhibition [27]: 0%
- AB50 [20]: 32 mg/kg
- Mean [21]: 6.1
- inhibition [28]: 0%
- Mean [23]: 2.9
- inhibition [29]: 33%

Compound: Cl.O=C1c2cscc2S(=O)(=O)N1CCCCN1CCN(c2nccnc2Cl)CC1
- AB50 [1]: >40 mg/kg
